Bioassay records deposited in PubChem by several laboratories.
A selection: hits, their analogues and other compounds. The true share with any hit is near 1.9%.
b-catenin transl = modulators of beta-catenin nuclear translocation, primary screen, imaging, HeLa cells, immunofluorescence, high-content; nuclear translocation activity, % at 5 µM; 190,000 compounds, 0.3% hits;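 active = nuclear translocation activity above 50% at 5 µM, with a well cell count of 50 or more; inconclusive = wells under 50 cells across six images, flagged as toxic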;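 also: per-cell ratio of nuclear to cytoplasmic median beta-catenin stain intensity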
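Technique: fluorescence imaging of beta-catenin antibody stain plus DAPI / Material: human HeLa cell line / Incubation: compound treatment 24 h, 37°C, 5% CO2 / Read-out basis: % activation of per-cell nuclear versus cytoplasmic median beta-catenin signal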
Autophagy mod = autophagy modulators in MEF cells, primary screen, imaging, high-content, MEF GFP-LC3; MEF GFP-LC3 puncta imaging; test concentration mostly 10 µM; calls only at 10 µM (by protocol); 190,000 compounds, 0.98% hits; AID 463193, 2010;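 active = percentage of spot-positive cells more than 3 SD above its plate mean, without a fluorescence outlier flag or 80% toxicity; inconclusive = no clear call, values can overlap the other calls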
MT stabilizer = microtubule stabilizers in HeLa cells, primary screen, imaging, high-content imaging | HeLa tubulin immunostaining HCS, 24 h; share of cells brighter than vehicle mean+2SD | % tubulin-high responders, % at 10 µM | 200,000 compounds, 0.83% hits | AID 2205, 2009;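 active = plate Z-score above 3 for both tubulin-high and condensed-nucleus cell shares, with cell loss under 80%, at 10 µM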;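 also: anti alpha tubulin signal scored within the nucleus-defined area of each cell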
HSV augment = enhancers of HSV replication in host cells, fold increase, host cell viability; HSV replication augmentation in cells; maximum fold increase; 220,000 compounds, 0.005% hits; AID 1956, 2009; in the data active = maximum fold increase above about 1.5; inconclusive = no clear call, values can overlap the other calls; tested in PC3 cells
Furin inh = human furin inhibitors, primary screen, biochemical, fluorescence intensity. P09958. purified furin, fluorogenic substrate cleavage. inhibition, % at 20 µM or 30 µM. 220,000 compounds, 0.061% hits. AID 463115, 2010; in the data active = inhibition above about 25%
Target sequence (P09958 108-714 limits assumed): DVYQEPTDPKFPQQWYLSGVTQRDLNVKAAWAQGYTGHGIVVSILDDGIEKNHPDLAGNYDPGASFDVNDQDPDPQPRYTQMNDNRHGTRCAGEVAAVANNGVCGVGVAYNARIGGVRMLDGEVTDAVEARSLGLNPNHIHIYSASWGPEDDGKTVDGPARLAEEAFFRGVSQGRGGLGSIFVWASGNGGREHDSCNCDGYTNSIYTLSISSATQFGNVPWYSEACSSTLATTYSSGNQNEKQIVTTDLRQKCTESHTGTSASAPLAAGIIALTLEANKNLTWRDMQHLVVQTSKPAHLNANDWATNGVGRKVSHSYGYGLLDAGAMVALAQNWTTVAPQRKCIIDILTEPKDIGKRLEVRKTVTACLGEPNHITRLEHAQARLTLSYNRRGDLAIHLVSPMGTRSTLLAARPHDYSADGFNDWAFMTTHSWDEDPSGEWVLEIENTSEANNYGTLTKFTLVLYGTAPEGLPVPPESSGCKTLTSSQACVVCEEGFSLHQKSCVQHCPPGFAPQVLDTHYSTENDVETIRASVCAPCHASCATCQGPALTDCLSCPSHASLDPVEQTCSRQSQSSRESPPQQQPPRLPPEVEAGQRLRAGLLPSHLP
Ins promoter up = insulin promoter activators in MIN6 cells, imaging, high-content screening, mouse beta cells; MIN6 insulin promoter-GFP reporter; hits give high values; z-score at 5 µM; 190,000 compounds, 0.3% hits;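 active = z-score above 3 at 5 µM with at least 500 cells counted in the well; inconclusive = wells under 500 cells, flagged as cytotoxic or low count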
Large screens that a line does not name were inactive.

COc1ccccc1S(=O)(=O)Cc1ccc(C(=O)N2CCN(c3cccc(Cl)c3)CC2)o1	MT stabilizer 48
COc1cccc(NC(=O)CSC2=C(C#N)C(c3ccco3)C3=C(CCCC3=O)N2)c1 (centres undefined)	Autophagy mod active
COc1cccc(NC(=O)Nc2ccc(C(C)(C)C)cc2)c1	none (no result: Ins promoter up)
CCOC(=O)COc1cccc2c(=O)n(CC(=O)NCCc3ccc(OC)c(OC)c3)ccc12	Ins promoter up 3.6
CCN(CC)c1ccc(/C=C(\C#N)c2ccccn2)cc1	MT stabilizer 22, HSV augment inconclusive (no result: b-catenin transl)
COc1ccc2c(c1)NC(c1cc(Cl)cc(Cl)c1O)c1cccn1-2 (centres undefined)	Autophagy mod active
O=[N+]([O-])c1ccc(/C=N/NC(=S)Nc2ccccc2)o1	none
COc1ccc(NC(=S)NC(=O)/C=C/c2ccco2)cc1	none
Cc1nc(SCC(C)C)[nH]c(=O)c1Cc1ccccc1	Autophagy mod active
CCN(CC(=O)Nc1ccccc1-c1ccccc1)Cc1nc2ccccc2c(=O)[nH]1	MT stabilizer 25
COc1ccccc1CNC(=O)C1CC(c2cccc([N+](=O)[O-])c2)=NO1 (centres undefined)	MT stabilizer 48
COc1cc(CNC(=O)c2nc(Cn3nc(C)c(Br)c3C)no2)cc(OC)c1	none
Cc1ccccc1C(=O)N1CCc2ccccc2C1	Ins promoter up 4 (no result: HSV augment)
O=c1c2ccc([N+](=O)[O-])cc2ncn1CCOc1cccc(Br)c1	Autophagy mod active
CC(=Nc1ccc(C)cc1C)c1sc2ccccc2c1O	HSV augment inconclusive, Ins promoter up 4
Cc1ccc(Cl)cc1NC1=C/C(=N\S(=O)(=O)c2cccs2)c2ccccc2C1=O	MT stabilizer 33 (no result: b-catenin transl)
O=C(NCc1ccco1)C1CC(c2ccccc2C(F)(F)F)=NO1 (centres undefined)	none (no result: Autophagy mod, MT stabilizer)
COc1ccc2c(c1)c1nc3ccccc3nc1n2Cc1ccc(OC(C)C)c(OC)c1	Autophagy mod active
COC(=O)c1cc(NC(=O)c2cccc(Cl)c2)c(=O)oc1/C=C/Nc1cc(C)cc(C)c1	Autophagy mod active, HSV augment inconclusive, Ins promoter up 15
COc1cc2c(cc1OC)C(c1cccs1)N(C(=O)C(C)C)CC2 (centres undefined)	none
COCCNC(=O)c1cc2c(=O)n(C)c3ccccc3c2n1C	none (no result: b-catenin transl)
COc1ccc(NC(=O)/C(C#N)=C/C=C/c2ccco2)cc1	MT stabilizer 24
COC(=O)c1cc(-c2ccc(S(=O)(=O)N3CCCCC3)cc2)c(C(F)(F)F)s1	none (no result: Autophagy mod, MT stabilizer)
CCN(CC)c1ccc(-c2nn3c(-c4cccnc4)nnc3s2)cc1	MT stabilizer 38 (no result: HSV augment)
COc1cc(SC)ccc1C(=O)N1CCN(c2ccccc2OC)CC1	b-catenin transl 50, MT stabilizer 23
CC[n+]1c(/C=C/N(C)c2ccccc2)oc2ccc(Cl)cc21	Ins promoter up inconclusive
COc1ccc(C2=NOC(C(=O)Nc3cccnc3Cl)C2)cc1 (centres undefined)	Autophagy mod active
CC(C)(C)c1csc(Sc2ccc([N+](=O)[O-])cn2)n1	none (no result: Autophagy mod, MT stabilizer)
Cc1ccc(NC(=O)Cc2nnc(N)s2)cc1	none (no result: Autophagy mod, MT stabilizer)
CCOC(=O)c1ccc(NC(=S)N(CCCN2CCCC2)Cc2ccco2)cc1	none
O=[N+]([O-])c1ccc(Oc2ccc(F)cc2)c2ccncc12	none
COc1ccc(C(=O)C2CCCN(C3Cc4ccccc4C3)C2)c(OC)c1 (centres undefined)	none
CCC(C)c1nc2c(c(N3CCC3=O)c1-c1ccccc1)CCCC2 (centres undefined)	none (no result: b-catenin transl, Autophagy mod, MT stabilizer, Furin inh, Ins promoter up)
COCCNC(=S)N/N=C/c1ccc(-c2ccc([N+](=O)[O-])cc2)o1	none (no result: Autophagy mod, MT stabilizer, Ins promoter up)
O=C(Cc1ccc(-n2cccc2)cc1)NCc1cccs1	b-catenin transl 165, MT stabilizer 29
CN(C)C=Nc1ccccc1C1C=NNC1=O (centres undefined)	none (no result: Autophagy mod, MT stabilizer)
COc1ccc(OCC(=O)Nc2ccccc2-c2ccccc2)cc1	MT stabilizer 34
N=C1C(c2nc3ccccc3s2)=C(O)CN1Cc1ccco1	Autophagy mod active
